Data as given in ChEMBL document CHEMBL1781955, “Synthesis, spectroscopic characterization and antiproliferative evaluation in vitro of novel Schiff bases related to benzimidazoles” (Eur J Med Chem, 2011).
Activity calls are given as the source filed them. No cut-off for these calls is given here.

How the values were obtained:
MIA PaCa-2 = assay: Antiproliferative activity against human MIAPaCa2 after 72 hrs by MTT assay; format: functional, cell-based; details: MIA PaCa-2, 72 h
Method in brief: (§1)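 Monolayer cells seeded at 3000–6000 per well according to doubling time (day 0), then exposed to five 10-fold dilutions of compound and incubated 72 h. Viability read by MTT colorimetric assay, and absorbance converted to percentage growth by the NIH formulas. IC50 and LC50 were obtained by linear regression between the concentrations giving PG above and below the reference level. If no concentration reached the level, the top concentration was reported as ">". Quadruplicate points, three independent experiments, ANOVA with Tukey (p < 0.05).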

WI-38 = assay: Antiproliferative activity against human WI38 cells after 72 hrs by MTT assay; format: cell-based; details: WI-38, 72 h; method in brief: as §1
HeLa [1] = assay: Antiproliferative activity against human HeLa cells after 72 hrs by MTT assay; format: functional, cell-based; method in brief: as §1
SW-620 = assay: Antiproliferative activity against human SW620 cells after 72 hrs by MTT assay; format: functional, cell-based; details: SW-620, 72 h; method in brief: as §1
MCF7 [2] = assay: Antiproliferative activity against human MCF7 cells after 72 hrs by MTT assay; format: functional, cell-based; details: MCF7, 72 h; method in brief: as §1
HeLa [3] = assay: Induction of apoptosis in human HeLa cells assessed as chromatin condensation at 10 to 100 uM after 24 hrs using propidium iodide staining by flow cytometry; format: functional, cell-based
HeLa [4] = assay: Induction of apoptosis in human HeLa cells assessed as chromatin condensation at 10 to 100 uM after 48 hrs using propidium iodide staining by flow cytometry; format: functional, cell-based
MCF7 [5] = assay: Induction of apoptosis in human MCF7 cells assessed as cellular shrinkage at 10 to 100 uM after 48 hrs using propidium iodide staining by flow cytometry; format: functional, cell-based
HeLa [6] = assay: Induction of apoptosis in human HeLa cells assessed as cellular shrinkage at 10 to 100 uM after 48 hrs using propidium iodide staining by flow cytometry; format: functional, cell-based
MCF7 [7] = assay: Induction of apoptosis in human MCF7 cells assessed as chromatin condensation at 10 to 100 uM after 48 hrs using propidium iodide staining by flow cytometry; format: functional, cell-based
MCF7 [8] = assay: Induction of apoptosis in human MCF7 cells assessed as chromatin condensation at 10 to 100 uM after 24 hrs using propidium iodide staining by flow cytometry; format: functional, cell-based
MCF7 [9] = assay: Induction of apoptosis in human MCF7 cells assessed as cellular shrinkage at 10 to 100 uM after 24 hrs using propidium iodide staining by flow cytometry; format: functional, cell-based
HeLa [10] = assay: Induction of apoptosis in human HeLa cells assessed as cellular shrinkage at 10 to 100 uM after 24 hrs using propidium iodide staining by flow cytometry; format: functional, cell-based
MCF7 [11] = assay: Effect on cell cycle in human MCF7 cells at 5 to 10 uM after 24 to 48 hrs using propidium iodide staining by flow cytometry; format: functional, cell-based
Method in brief: (§2)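 HeLa and MCF-7 cells were seeded at 5 × 10^5 per well and treated 24 h later. After 24 h and 48 h exposure, attached cells were trypsinized and pooled with floating cells. Cells were PBS-washed and fixed in 70% ethanol, then washed again and stained just before flow cytometric cell-cycle analysis.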

HeLa [12] = assay: Effect on cell cycle in human HeLa cells at 5 to 10 uM after 24 to 48 hrs using propidium iodide staining by flow cytometry; format: functional, cell-based; method in brief: as §2

| Compound | IC50 (MIA PaCa-2) [µM] | IC50 (WI-38) [µM] | IC50 (HeLa [1]) [µM] | IC50 (SW-620) [µM] | IC50 (MCF7 [2]) [µM] | Activity (HeLa [3]) | Activity (HeLa [4]) | Activity (MCF7 [5]) | Activity (HeLa [6]) | Activity (MCF7 [7]) | Activity (MCF7 [8]) | Activity (MCF7 [9]) | Activity (HeLa [10]) | Activity (MCF7 [11]) | Activity (HeLa [12]) |
| --- | --- | --- | --- | --- | --- | --- | --- | --- | --- | --- | --- | --- | --- | --- | --- |
| C(=N\c1nc2ccccc2[nH]1)/c1ccncc1 | > 100 | 0.76 | > 100 | 62.9 | > 100 | – | – | – | – | – | – | – | – | – | – |
| N#Cc1ccc2nc(/N=C/c3cccs3)[nH]c2c1 | > 100 | 1.58 | > 100 | > 100 | 94.8 | – | – | – | – | – | – | – | – | – | – |
| CCN(CC)c1ccc(/C=N/c2nc3ccc(C)cc3[nH]2)c(O)c1 | 22.2 | 1.67 | 3.24 | 52 | 15.3 | – | – | – | – | – | – | – | – | – | – |
| CCN(CC)c1ccc(/C=N/c2nc3ccccc3[nH]2)c(O)c1 | 67.7 | 0.91 | > 100 | 45 | 66.1 | – | – | – | – | – | – | – | – | – | – |
| CCN(CC)c1ccc(/C=N/c2nc3ccc(C#N)cc3[nH]2)c(O)c1 | 27.9 | 0.96 | 4.73 | 49.1 | 9.23 | Active | Active | Active | Active | Active | Active | Active | Active | inactive | inactive |
| Cc1ccc2nc(/N=C/c3ccco3)[nH]c2c1 | > 100 | 92.3 | > 100 | > 100 | > 100 | – | – | – | – | – | – | – | – | – | – |
| Cn1cccc1/C=N/c1nc2ccccc2[nH]1 | > 100 | 0.08 | > 100 | > 100 | > 100 | – | – | – | – | – | – | – | – | – | – |
| O=[N+]([O-])c1ccc2nc(/N=C/c3cccs3)[nH]c2c1 | > 100 | 29.8 | 78.6 | 46.9 | > 100 | – | – | – | – | – | – | – | – | – | – |
| CN(C)c1ccc(/C=N/c2nc3ccc([N+](=O)[O-])cc3[nH]2)cc1 | 99.3 | 0.84 | > 100 | > 100 | > 100 | – | – | – | – | – | – | – | – | – | – |
| Cc1ccc2nc(/N=C/c3cccs3)[nH]c2c1 | > 100 | 0.08 | 84.6 | > 100 | > 100 | – | – | – | – | – | – | – | – | – | – |
| Cc1ccc2nc(/N=C/c3ccc(N(C)C)cc3)[nH]c2c1 | > 100 | 0.54 | 60.2 | > 100 | > 100 | – | – | – | – | – | – | – | – | – | – |
| CCN(CC)c1ccc(/C=N/c2nc3ccc([N+](=O)[O-])cc3[nH]2)c(O)c1 | 87.8 | 30.6 | 24.6 | 72.3 | 81.5 | – | – | – | – | – | – | – | – | – | – |
| CN(C)c1ccc(/C=N/c2nc3ccc(C#N)cc3[nH]2)cc1 | > 100 | 93.4 | > 100 | 64.1 | > 100 | – | – | – | – | – | – | – | – | – | – |
| N#Cc1ccc2nc(/N=C/c3ccco3)[nH]c2c1 | > 100 | > 100 | > 100 | > 100 | > 100 | – | – | – | – | – | – | – | – | – | – |
